Measurements published in ChEMBL document CHEMBL4425187, “A new class of flavonol-based anti-prostate cancer agents: Design, synthesis, and evaluation in cell models” (Bioorg Med Chem Lett, 2016).

Tests used:
LNCaP = test: Potency index, ratio of IC50 for 3',4'-dimethoxyflavonol to IC50 for test compound against human LNCAP cells; format: functional
In short: (§1)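 IC50 from WST-1 proliferation assay in PC-3 (androgen-insensitive) and LNCaP (androgen-sensitive) cells after 3-day exposure at five concentrations, DMSO vehicle control, quercetin positive control. IC50 derived from dose-response curves, mean ± SEM. The index is the parent flavonol IC50 divided by the test compound IC50.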

PC-3 [1] = test: Potency index, ratio of IC50 for 3',4'-dimethoxyflavonol to IC50 for test compound against human PC3 cells; format: functional; in short: as §1
PWR-1E = test: Cytotoxicity against human PWR-1E cells assessed as inhibition of cell proliferation at 10 to 50 uM after 3 days by WST1 assay; format: cell-based; settings: 72 h
PC-3 [2] = test: Induction of apoptosis is human PC3 cells assessed as late apoptotic/necrotic cells at 30 uM after 16 hrs by F2N12S/CYTOX AADvanced double-staining based by flow cytometry (reference value: 9%); format: functional
PC-3 [3] = test: Induction of apoptosis is human PC3 cells assessed as late apoptotic/necrotic cells at 1 uM after 16 hrs by F2N12S/CYTOX AADvanced double-staining based by flow cytometry (reference value: 9%); format: functional
PC-3 [4] = test: Cell cycle arrest in human PC3 cells assessed as accumulation in G2/M phase at 10 uM after 24 hrs by propidium iodide staining-based flow cytometry (reference value: 16%); format: functional
PC-3 [5] = test: Induction of apoptosis is human PC3 cells assessed as live cells at 30 uM after 16 hrs by F2N12S/CYTOX AADvanced double-staining based by flow cytometry (reference value: 88%); format: functional
PC-3 [6] = test: Induction of apoptosis is human PC3 cells assessed as live cells at 100 uM after 16 hrs by F2N12S/CYTOX AADvanced double-staining based by flow cytometry (reference value: 88%); format: functional
PC-3 [7] = test: Cell cycle arrest in human PC3 cells assessed as accumulation in G0/G1 phase at 10 uM after 24 hrs by propidium iodide staining-based flow cytometry (reference value: 69.4%); format: functional
PC-3 [8] = test: Induction of apoptosis is human PC3 cells assessed as live cells at 5 uM after 16 hrs by F2N12S/CYTOX AADvanced double-staining based by flow cytometry (reference value: 88%); format: functional
PC-3 [9] = test: Induction of apoptosis is human PC3 cells assessed as live cells at 50 uM after 16 hrs by F2N12S/CYTOX AADvanced double-staining based by flow cytometry (reference value: 88%); format: functional
PC-3 [10] = test: Induction of apoptosis is human PC3 cells assessed as early apoptotic cells at 100 uM after 16 hrs byF2N12S/CYTOX AADvanced double-staining based by flow cytometry (reference value: 3%); format: functional
PC-3 [11] = test: Induction of apoptosis is human PC3 cells assessed as live cells at 20 uM after 16 hrs by F2N12S/CYTOX AADvanced double-staining based by flow cytometry (reference value: 88%); format: functional
PC-3 [12] = test: Induction of apoptosis is human PC3 cells assessed as early apoptotic cells at 30 uM after 16 hrs by F2N12S/CYTOX AADvanced double-staining based by flow cytometry (reference value: 3%); format: functional
PC-3 [13] = test: Induction of apoptosis is human PC3 cells assessed as early apoptotic cells after 16 hrs by F2N12S/CYTOX AADvanced double-staining based by flow cytometry relative to control; format: functional, cell-based
PC-3 [14] = test: Cell cycle arrest in human PC3 cells assessed as accumulation in G0/G1 phase at 10 uM after 20 hrs by propidium iodide staining-based flow cytometry (reference value: 63.7%); format: functional
PC-3 [15] = test: Induction of apoptosis is human PC3 cells assessed as live cells at 10 uM after 16 hrs by F2N12S/CYTOX AADvanced double-staining based by flow cytometry (reference value: 88%); format: functional
PC-3 [16] = test: Induction of apoptosis is human PC3 cells assessed as early apoptotic cells at 50 uM after 16 hrs by F2N12S/CYTOX AADvanced double-staining based by flow cytometry (reference value: 3%); format: functional
PC-3 [17] = test: Cell cycle arrest in human PC3 cells assessed as accumulation in G2/M phase at 10 uM after 20 hrs by propidium iodide staining-based flow cytometry (reference value: 17.4%); format: functional
PC-3 [18] = test: Induction of apoptosis is human PC3 cells assessed as late apoptotic/necrotic cells at 50 uM after 16 hrs by F2N12S/CYTOX AADvanced double-staining based by flow cytometry (reference value: 9%); format: functional
PC-3 [19] = test: Induction of apoptosis is human PC3 cells assessed as live cells at 1 uM after 16 hrs by F2N12S/CYTOX AADvanced double-staining based by flow cytometry (reference value: 88%); format: functional
PC-3 [20] = test: Induction of apoptosis is human PC3 cells assessed as late apoptotic/necrotic cells at 100 uM after 16 hrs by F2N12S/CYTOX AADvanced double-staining based by flow cytometry (reference value: 9%); format: functional
PC-3 [21] = test: Induction of apoptosis is human PC3 cells assessed as early apoptotic cells at 1 uM after 16 hrs by F2N12S/CYTOX AADvanced double-staining based by flow cytometry (reference value: 3%); format: functional
PC-3 [22] = test: Induction of apoptosis is human PC3 cells assessed as late apoptotic/necrotic cells at 5 uM after 16 hrs by F2N12S/CYTOX AADvanced double-staining based by flow cytometry (reference value: 9%); format: functional

CCCCOc1c(-c2ccc(OC)c(OC)c2)oc2ccccc2c1=O
Ratio IC50 (LNCaP): 25 | Ratio IC50 (PC-3 [1]): 24

COc1ccc(-c2oc3ccccc3c(=O)c2O)cc1OC [3-HYDROXY-3',4'-DIMETHOXYFLAVONE]
Activity (PWR-1E): Non-Toxic

CCCCCOc1c(-c2ccc(OC)c(OC)c2)oc2ccccc2c1=O
Ratio IC50 (LNCaP): 14 | Ratio IC50 (PC-3 [1]): 24

COc1ccc(-c2oc3ccccc3c(=O)c2OCCCCCN2CCOCC2)cc1OC
Ratio IC50 (LNCaP): 26 | Ratio IC50 (PC-3 [1]): 91

CCCCN(CCCC)CCCOc1c(-c2ccc(OC)c(OC)c2)oc2ccccc2c1=O
Activity (PC-3 [2]): 5% | Activity (PC-3 [3]): 6% | Activity (PC-3 [4]): 25.1% | Activity (PC-3 [5]): 1% | Activity (PC-3 [6]): 0% | Activity (PC-3 [7]): 61.3% | Activity (PC-3 [8]): 50% | Activity (PC-3 [9]): 0% | Activity (PWR-1E): Non-Toxic | Activity (PC-3 [10]): 39% | Activity (PC-3 [11]): 3% | Activity (PC-3 [12]): 94% | Activity (PC-3 [13]): Dose-dependent effect | Activity (PC-3 [14]): 53.8% | Ratio IC50 (LNCaP): 84 | Ratio IC50 (PC-3 [1]): 292 | Activity (PC-3 [15]): 15% | Activity (PC-3 [16]): 88% | Activity (PC-3 [17]): 32% | Activity (PC-3 [18]): 11% | Activity (PC-3 [19]): 89% | Activity (PC-3 [20]): 61% | Activity (PC-3 [21]): 4% | Activity (PC-3 [22]): 5%

COc1ccc(-c2oc3ccccc3c(=O)c2OCCCCN2CCOCC2)cc1OC
Ratio IC50 (LNCaP): 24 | Ratio IC50 (PC-3 [1]): 45

COc1ccc(-c2oc3ccccc3c(=O)c2OCCCN2CCOCC2)cc1OC
Ratio IC50 (LNCaP): 14 | Ratio IC50 (PC-3 [1]): 38

CCCCN(CCCC)CCCCCOc1c(-c2ccc(OC)c(OC)c2)oc2ccccc2c1=O
Ratio IC50 (LNCaP): 41 | Ratio IC50 (PC-3 [1]): 102

COc1ccc(-c2oc3ccccc3c(=O)c2OC)cc1OC
Ratio IC50 (LNCaP): 12.5 | Ratio IC50 (PC-3 [1]): 14

CCCCN(CCCC)CCCCOc1c(-c2ccc(OC)c(OC)c2)oc2ccccc2c1=O
Ratio IC50 (LNCaP): 47 | Ratio IC50 (PC-3 [1]): 152

CCCOc1c(-c2ccc(OC)c(OC)c2)oc2ccccc2c1=O
Ratio IC50 (LNCaP): 32 | Ratio IC50 (PC-3 [1]): 41

CCCCCCCOc1c(-c2ccc(OC)c(OC)c2)oc2ccccc2c1=O
Ratio IC50 (LNCaP): 5 | Ratio IC50 (PC-3 [1]): 5

CCCCCCOc1c(-c2ccc(OC)c(OC)c2)oc2ccccc2c1=O
Ratio IC50 (LNCaP): 16 | Ratio IC50 (PC-3 [1]): 29

CCOc1c(-c2ccc(OC)c(OC)c2)oc2ccccc2c1=O
Ratio IC50 (LNCaP): 21 | Ratio IC50 (PC-3 [1]): 30

COc1ccc(-c2oc3ccccc3c(=O)c2OC(C)C)cc1OC
Ratio IC50 (LNCaP): 20 | Ratio IC50 (PC-3 [1]): 12
